In ChEMBL document CHEMBL1811814, “Synthesis and evaluation of indole, pyrazole, chromone and pyrimidine based conjugates for tumor growth inhibitory activities--development of highly efficacious cytotoxic agents” (Eur J Med Chem, 2010):

Assays:
Assay type in all cases: functional
[1] = system: MDA-MB-468; assay: Growth inhibition of human MDA-MB-468 cells
[2] = system: OVCAR-4; assay: Growth inhibition of human OVCAR4 cells
[3] = system: HOP-62; assay: Growth inhibition of human HOP62 cells assessed tumor cell growth at 10^-5 M; design: scale not given: the % may be the effect or the level left
Procedure, shortened: (§1)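 NCI 60-human-tumor-cell-line panel screen. Each compound was tested at a single concentration of 10^-5 M, and percent growth of tumor cells was recorded for each cell line. Growth inhibition was expressed from these percent-growth values.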

[4] = system: CAKI-1; assay: Growth inhibition of human Caki1 cells
[5] = system: NCI-H522; assay: Growth inhibition of human NCI-H522 cells assessed tumor cell growth at 10^-5 M; design: scale not given: the % may be the effect or the level left; procedure, shortened: as §1
[6] = system: SNB-75; assay: Growth inhibition of human SNB75 cells
[7] = system: EKVX; assay: Growth inhibition of human EKVX cells
[8] = system: NCI-H226; assay: Growth inhibition of human NCI-H226 cells assessed tumor cell growth at 10^-5 M; design: scale not given: the % may be the effect or the level left; procedure, shortened: as §1
[9] = Growth inhibition of human RPMI8266 cells
[10] = system: NCI/ADR-RES; assay: Growth inhibition of human NCI/ADR-RES cells assessed tumor cell growth at 10^-5 M; design: scale not given: the % may be the effect or the level left; procedure, shortened: as §1
[11] = system: CCRF-CEM; assay: Growth inhibition of human CCRF-CEM cells assessed tumor cell growth at 10^-5 M; design: scale not given: the % may be the effect or the level left; procedure, shortened: as §1
[12] = system: MDA-MB-468; assay: Growth inhibition of human MDA-MB-468 cells assessed tumor cell growth at 10^-5 M; design: scale not given: the % may be the effect or the level left; procedure, shortened: as §1
[13] = system: RXF 393; assay: Growth inhibition of human RXF393 cells
[14] = system: SF-268; assay: Growth inhibition of human SF268 cells assessed tumor cell growth at 10^-5 M; design: scale not given: the % may be the effect or the level left; procedure, shortened: as §1
[15] = system: UO-31; assay: Growth inhibition of human UO31 cells assessed tumor cell growth at 10^-5 M; design: scale not given: the % may be the effect or the level left
Procedure, shortened: (§2)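 Single-dose screen at 10^-5 M across the 60 human tumor cell line panel, run to NCI standards. The value is the percent growth of each cell line in the presence of compound. Compounds active at this dose moved on to five-concentration testing (10^-4 to 10^-8 M).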

[16] = system: ACHN; assay: Growth inhibition of human ACHN cells
[17] = system: IGROV-1; assay: Growth inhibition of human IGROV1 cells assessed tumor cell growth at 10^-5 M; design: scale not given: the % may be the effect or the level left; procedure, shortened: as §1
[18] = system: T47D; assay: Growth inhibition of human T47D cells assessed tumor cell growth at 10^-5 M; design: scale not given: the % may be the effect or the level left; procedure, shortened: as §2
[19] = system: HT-29; assay: Growth inhibition of human HT-29 cells
[20] = system: SK-MEL-28; assay: Growth inhibition of human SK-MEL-28 cells assessed tumor cell growth at 10^-5 M; design: scale not given: the % may be the effect or the level left; procedure, shortened: as §1
[21] = system: SK-MEL-5; assay: Growth inhibition of human SK-MEL-5 cells assessed tumor cell growth at 10^-5 M; design: scale not given: the % may be the effect or the level left; procedure, shortened: as §1
[22] = system: HCT-15; assay: Growth inhibition of human HCT15 cells assessed tumor cell growth at 10^-5 M; design: scale not given: the % may be the effect or the level left; procedure, shortened: as §1
[23] = system: OVCAR-8; assay: Growth inhibition of human OVCAR8 cells
[24] = system: HCC 2998; assay: Growth inhibition of human HCC2998 cells assessed tumor cell growth at 10^-5 M; design: scale not given: the % may be the effect or the level left; procedure, shortened: as §1
[25] = system: SW-620; assay: Growth inhibition of human SW620 cells
[26] = system: NCI-H460; assay: Growth inhibition of human NCI-H460 cells
[27] = system: RXF 393; assay: Growth inhibition of human RXF393 cells assessed tumor cell growth at 10^-5 M; design: scale not given: the % may be the effect or the level left; procedure, shortened: as §1
[28] = system: K562; assay: Growth inhibition of human K562 cells assessed tumor cell growth at 10^-5 M; design: scale not given: the % may be the effect or the level left; procedure, shortened: as §1
[29] = system: LOX IMVI; assay: Growth inhibition of human LOXIMVI cells assessed tumor cell growth at 10^-5 M; design: scale not given: the % may be the effect or the level left; procedure, shortened: as §1
[30] = system: SNB-75; assay: Growth inhibition of human SNB75 cells assessed tumor cell growth at 10^-5 M; design: scale not given: the % may be the effect or the level left; procedure, shortened: as §2
[31] = system: UACC-257; assay: Growth inhibition of human UACC257 cells
[32] = system: NCI-H23; assay: Growth inhibition of human NCI-H23 cells assessed tumor cell growth at 10^-5 M; design: scale not given: the % may be the effect or the level left; procedure, shortened: as §1
[33] = system: UACC-257; assay: Growth inhibition of human UACC257 cells assessed tumor cell growth at 10^-5 M; design: scale not given: the % may be the effect or the level left; procedure, shortened: as §2
[34] = system: M14; assay: Growth inhibition of human M14 cells
[35] = system: 786-0; assay: Growth inhibition of human 786-0 cells assessed tumor cell growth at 10^-5 M; design: scale not given: the % may be the effect or the level left; procedure, shortened: as §1
[36] = system: CCRF-CEM; assay: Growth inhibition of human CCRF-CEM cells
[37] = system: NCI-H460; assay: Growth inhibition of human NCI-H460 cells assessed tumor cell growth at 10^-5 M; design: scale not given: the % may be the effect or the level left; procedure, shortened: as §1
[38] = system: SF-295; assay: Growth inhibition of human SF295 cells
[39] = system: SF-539; assay: Growth inhibition of human SF539 cells assessed tumor cell growth at 10^-5 M; design: scale not given: the % may be the effect or the level left; procedure, shortened: as §1
[40] = system: SNB-19; assay: Growth inhibition of human SNB19 cells
[41] = system: EKVX; assay: Growth inhibition of human EKVX cells assessed tumor cell growth at 10^-5 M; design: scale not given: the % may be the effect or the level left; procedure, shortened: as §1
[42] = system: MOLT-4; assay: Growth inhibition of human MOLT4 cells
[43] = system: OVCAR-8; assay: Growth inhibition of human OVCAR8 cells assessed tumor cell growth at 10^-5 M; design: scale not given: the % may be the effect or the level left; procedure, shortened: as §1
[44] = system: NCI-H226; assay: Growth inhibition of human NCI-H226 cells
[45] = system: SN12C; assay: Growth inhibition of human SN12C cells assessed tumor cell growth at 10^-5 M; design: scale not given: the % may be the effect or the level left; procedure, shortened: as §1
[46] = system: NCI-H322M; assay: Growth inhibition of human NCI-H322M cells
[47] = system: UO-31; assay: Growth inhibition of human UO31 cells
[48] = system: A498; assay: Growth inhibition of human A498 cells
[49] = system: COLO 205; assay: Growth inhibition of human COLO205 cells assessed tumor cell growth at 10^-5 M; design: scale not given: the % may be the effect or the level left; procedure, shortened: as §1
[50] = system: PC-3; assay: Growth inhibition of human PC3 cells
[51] = system: DU-145; assay: Growth inhibition of human DU145 cells
[52] = system: CAKI-1; assay: Growth inhibition of human Caki1 cells assessed tumor cell growth at 10^-5 M; design: scale not given: the % may be the effect or the level left; procedure, shortened: as §1
[53] = system: SK-MEL-2; assay: Growth inhibition of human SK-MEL-2 cells assessed tumor cell growth at 10^-5 M; design: scale not given: the % may be the effect or the level left; procedure, shortened: as §1
[54] = read-out: LC50 (the source's name)

CC1=NN(c2cccc(Cl)c2)C(=O)/C1=C\C=C\c1ccccc1
GI50 [1]: 1.6 µM
CC50 [1, 54]: 39.8 µM
GI50 [2]: 3.3 µM
CC50 [2, 54]: > 100 µM
Activity [3]: 6.78%
GI50 [4]: 1.9 µM
CC50 [4, 54]: > 100 µM
Activity [5]: 34.37%
GI50 [6]: 7 µM
CC50 [6, 54]: > 100 µM
GI50 [7]: 3 µM
CC50 [7, 54]: > 100 µM
Activity [8]: 3.87%
GI50 [9]: 2.8 µM
CC50 [9, 54]: > 100 µM
Activity [10]: -17.49%
Activity [11]: 2.35%
Activity [12]: 9.96%
GI50 [13]: 2.1 µM
CC50 [13, 54]: 7.2 µM
Activity [14]: 75.5%
Activity [15]: 69.7%
GI50 [16]: 1.7 µM
CC50 [16, 54]: 6.1 µM
Activity [17]: 45.54%
Activity [18]: 41.86%
GI50 [19]: 2.9 µM
CC50 [19, 54]: > 100 µM
Activity [20]: -76.48%
Activity [21]: 5.05%
Activity [22]: 5%
GI50 [23]: 2.6 µM
CC50 [23, 54]: > 100 µM
Activity [24]: 30.87%
GI50 [25]: 1.7 µM
CC50 [25, 54]: 6.7 µM
GI50 [26]: 1.6 µM
CC50 [26, 54]: 6.4 µM
Activity [27]: -87.73%
Activity [28]: 76.92%
Activity [29]: -87.87%
Activity [30]: 62.01%
GI50 [31]: 2.1 µM
CC50 [31, 54]: > 100 µM
Activity [32]: 26.27%
Activity [33]: 63.3%
GI50 [34]: 1.6 µM
CC50 [34, 54]: 7.5 µM
Activity [35]: 35.48%
GI50 [36]: 3.1 µM
CC50 [36, 54]: > 100 µM
Activity [37]: 100.76%
GI50 [38]: 3.1 µM
CC50 [38, 54]: > 100 µM
Activity [39]: 21.62%
GI50 [40]: 5.6 µM
CC50 [40, 54]: > 100 µM
Activity [41]: 87.07%
GI50 [42]: 3.1 µM
LC50 [42]: > 100 µM
Activity [43]: 0.37%
GI50 [44]: 2.6 µM
CC50 [44, 54]: 64.5 µM
Activity [45]: 0.41%
GI50 [46]: 28.1 µM
CC50 [46, 54]: > 100 µM
GI50 [47]: 1.6 µM
CC50 [47, 54]: 7.5 µM
GI50 [48]: 17.7 µM
CC50 [48, 54]: > 100 µM
Activity [49]: 11.57%
GI50 [50]: 2.9 µM
CC50 [50, 54]: > 100 µM
GI50 [51]: 2.8 µM
CC50 [51, 54]: 53.7 µM
Activity [52]: 52.22%
Activity [53]: 74.62%
